Measured values from ChEMBL document CHEMBL1145842, “A selective human H(4)-receptor agonist: (-)-2-cyano-1-methyl-3-[(2R,5R)-5- [1H-imidazol-4(5)-yl]tetrahydrofuran-2-y] methylguanidine” (J Med Chem, 2003).
Activity calls are given as the source filed them. The rule behind the calls is not given here.

How the values were obtained:
Histamine H3 receptor [1] = target: T1, Histamine H3 receptor (Homo sapiens, UniProt Q9Y5N1); test: Histamine H3 receptor competition binding using [3H]Na-methylhistamine
Histamine H3 receptor [2] = target: T1, Histamine H3 receptor; test: Inhibition of the forskolin-stimulated cAMP production in SK-N-MC cells expressing human Histamine H3 receptor; format: functional, cell-based
Histamine H3 receptor [3] = target: T1, Histamine H3 receptor; test: Efficacy measured for human Histamine H3 receptor relative to histamine; format: functional
Histamine H4 receptor [4] = target: T2, Histamine H4 receptor (Homo sapiens, UniProt Q9H3N8); test: Inhibition of the forskolin-stimulated cAMP production in SK-N-MC cells expressing human Histamine H4 receptor; format: functional, cell-based
Histamine H4 receptor [5] = target: T2, Histamine H4 receptor; test: Histamine H4 receptor competition binding using [3H]Na-methylhistamine
Histamine H4 receptor [6] = target: T2, Histamine H4 receptor; test: Efficacy measured for human Histamine H4 receptor relative to histamine; format: functional
Histamine H3 receptor [7] = target: T1, Histamine H3 receptor; test: Compound was tested for H3 receptor competition binding using [3H]- Na-methylhistamine
Procedure, shortened: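 Homogenates of SK-N-MC cells stably expressing human H3 receptor, in 50 mM Na2HPO4 pH 7.4, incubated 1 h at 37 °C with 1.0 nM [3H]Nα-methylhistamine with or without competitor. Filtration through GF/C filters pretreated with 0.3% polyethylenimine, three washes with ice-cold 25 mM Tris-HCl, 145 mM NaCl pH 7.4, then scintillation counting.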

Histamine H3 receptor [8] = target: T1, Histamine H3 receptor; test: Inhibition of the forskolin-stimulated cAMP production in SK-N-MC cells expressing human Histamine H3 receptor; Not effective; format: functional, cell-based

T1 sequence (Q9Y5N1 whole entry): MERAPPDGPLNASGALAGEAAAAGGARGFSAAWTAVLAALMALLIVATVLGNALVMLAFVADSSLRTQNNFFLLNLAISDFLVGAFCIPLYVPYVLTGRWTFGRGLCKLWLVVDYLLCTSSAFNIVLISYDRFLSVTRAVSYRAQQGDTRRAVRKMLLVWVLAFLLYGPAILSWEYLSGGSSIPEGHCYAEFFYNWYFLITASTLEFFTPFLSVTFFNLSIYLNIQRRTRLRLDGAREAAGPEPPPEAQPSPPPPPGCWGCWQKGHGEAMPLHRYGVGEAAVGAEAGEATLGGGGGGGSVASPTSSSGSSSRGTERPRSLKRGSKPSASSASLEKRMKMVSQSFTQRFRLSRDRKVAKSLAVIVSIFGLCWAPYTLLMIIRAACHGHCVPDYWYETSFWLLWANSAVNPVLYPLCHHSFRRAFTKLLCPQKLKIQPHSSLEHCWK
T2 sequence (Q9H3N8 whole entry): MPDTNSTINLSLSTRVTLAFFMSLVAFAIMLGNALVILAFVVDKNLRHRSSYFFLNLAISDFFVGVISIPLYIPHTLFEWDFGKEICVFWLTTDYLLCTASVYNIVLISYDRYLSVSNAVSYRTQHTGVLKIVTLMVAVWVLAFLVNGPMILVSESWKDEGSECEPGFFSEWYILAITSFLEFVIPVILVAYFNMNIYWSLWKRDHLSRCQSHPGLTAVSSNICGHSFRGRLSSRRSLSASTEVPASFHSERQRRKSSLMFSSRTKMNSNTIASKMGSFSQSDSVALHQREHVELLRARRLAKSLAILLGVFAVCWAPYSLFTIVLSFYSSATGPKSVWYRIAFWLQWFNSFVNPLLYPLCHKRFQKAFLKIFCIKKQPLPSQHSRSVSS

SMILES | Ki (Histamine H3 receptor [1]) | EC50 (Histamine H3 receptor [2]) | Efficacy (Histamine H3 receptor [3]) | EC50 (Histamine H4 receptor [4]) | Ki (Histamine H4 receptor [5]) | Efficacy (Histamine H4 receptor [6]) | Ki (Histamine H3 receptor [7]) | NE (Histamine H3 receptor [8])
c1ccc(COC[C@@H]2CC[C@H](c3c[nH]cn3)O2)cc1 | 331 nM | 191 nM | 1.06 | 135 nM | 437 nM | 0.91 | – | –
NC[C@@H]1CC[C@@H](c2c[nH]cn2)O1 | 219 nM | 105 nM | 0.91 | 30900 nM | 12900 nM | 0.6 | – | –
C/N=C(\NC#N)NC[C@@H]1CC[C@@H](c2c[nH]cn2)O1 | – | – | – | 21400 nM | 20400 nM | 1.06 | – | –
NC[C@H]1C=C[C@@H](c2c[nH]cn2)O1 (single isomer, unassigned) | – | > 100000 nM | – | 75900 nM | 12000 nM | 0.71 | 20000 nM | –
NC[C@H]1C=C[C@H](c2c[nH]cn2)O1 | 1020 nM | 269 nM | 1 | 24000 nM | 11700 nM | 0.76 | – | –
NC[C@@H]1CC[C@H](c2c[nH]cn2)O1 (single isomer, unassigned) | 2040 nM | 776 nM | 1.06 | 5500 nM | 2510 nM | 0.88 | – | –
NC[C@@H]1C=C[C@H](c2c[nH]cn2)O1 (single isomer, unassigned) | 11500 nM | 26900 nM | 0.93 | 40700 nM | 21900 nM | 0.74 | – | –
C/N=C(\NC#N)NC[C@@H]1CC[C@H](c2c[nH]cn2)O1 (single isomer, unassigned) | – | – | 0.43 | 224 nM | 224 nM | 1.01 | – | –
C/N=C(\NC#N)NC[C@H]1CC[C@H](c2c[nH]cn2)O1 | – | – | 0.79 | 77.6 nM | 126 nM | – | – | –
NC[C@@H]1C=C[C@@H](c2c[nH]cn2)O1 | 2510 nM | 2820 nM | 0.75 | 85100 nM | > 100000 nM | 0.85 | – | –
c1ccc(COC[C@@H]2CC[C@@H](c3c[nH]cn3)O2)cc1 | – | 9550 nM | 0.66 | 12900 nM | 21400 nM | 0.49 | 10500 nM | –
c1ccc(COC[C@H]2CC[C@@H](c3c[nH]cn3)O2)cc1 | 6920 nM | 9770 nM | 0.86 | 11500 nM | 13500 nM | 0.82 | – | –
c1ccc(COC[C@H]2CC[C@H](c3c[nH]cn3)O2)cc1 | 245 nM | 91.2 nM | 0.97 | 741 nM | 1050 nM | 0.46 | – | –
NC[C@H]1CC[C@H](c2c[nH]cn2)O1 [IMIFURAMINE] | 229 nM | 44.7 nM | 1.04 | 2000 nM | 891 nM | 0.7 | – | –
NC[C@H]1CC[C@@H](c2c[nH]cn2)O1 (single isomer, unassigned) | 1700 nM | 813 nM | 0.95 | 7590 nM | 6460 nM | 1.02 | – | –
C/N=C(\NC#N)NC[C@H]1CC[C@@H](c2c[nH]cn2)O1 (single isomer, unassigned) | – | – | < 0.1 | – | – | 1.07 | – | inactive
